# The source made the active and inactive calls. The rule behind the calls is not given here.
# Tests used:
# [1] = biological target: Discoidin domain-containing receptor 2 (Homo sapiens) (UniProt Q16832); test: Inhibition of recombinant human N-terminal GST-tagged DDR2 (467 to 854 residues) expressed in baculovirus infected Sf21 cells assessed as remaining activity at 1 uM using KKSRGDYMTMQIG as substrate incubated for 30 mins in presence of [gamma-33P]ATP by filter binding method relative to control
# Sequence of Discoidin domain-containing receptor 2 (Homo sapiens) (Q16832 whole entry, the tested form may be a part): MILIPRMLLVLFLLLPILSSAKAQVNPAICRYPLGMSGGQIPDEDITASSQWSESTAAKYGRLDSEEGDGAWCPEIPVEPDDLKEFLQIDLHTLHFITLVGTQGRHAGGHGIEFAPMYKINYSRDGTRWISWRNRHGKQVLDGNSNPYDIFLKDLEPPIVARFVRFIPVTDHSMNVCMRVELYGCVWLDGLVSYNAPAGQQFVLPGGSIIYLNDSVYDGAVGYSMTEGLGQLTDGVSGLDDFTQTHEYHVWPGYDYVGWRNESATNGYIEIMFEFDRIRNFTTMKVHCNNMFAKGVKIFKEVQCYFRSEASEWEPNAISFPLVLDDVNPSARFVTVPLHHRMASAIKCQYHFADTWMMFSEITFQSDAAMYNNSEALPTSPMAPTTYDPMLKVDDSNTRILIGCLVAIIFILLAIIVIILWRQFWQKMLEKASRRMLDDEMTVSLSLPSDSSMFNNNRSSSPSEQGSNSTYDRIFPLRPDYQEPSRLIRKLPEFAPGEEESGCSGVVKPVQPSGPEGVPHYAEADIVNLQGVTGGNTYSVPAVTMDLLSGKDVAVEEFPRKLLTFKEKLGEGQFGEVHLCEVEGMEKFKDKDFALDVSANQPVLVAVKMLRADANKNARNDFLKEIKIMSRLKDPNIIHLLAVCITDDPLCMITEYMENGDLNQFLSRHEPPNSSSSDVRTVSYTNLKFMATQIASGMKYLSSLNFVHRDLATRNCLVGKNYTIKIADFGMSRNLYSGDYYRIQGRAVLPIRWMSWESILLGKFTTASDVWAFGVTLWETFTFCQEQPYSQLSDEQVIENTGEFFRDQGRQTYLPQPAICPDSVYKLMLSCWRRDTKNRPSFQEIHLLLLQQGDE
# [2] = biological target: Insulin-like growth factor 1 receptor (Homo sapiens) (UniProt P08069); test: Inhibition of recombinant human N-terminal His6-tagged IGF1R (954 to 1367 residues) expressed in baculovirus infected Sf21 cells assessed as remaining activity at 1 uM using KKKSPGEYVNIEFG as substrate incubated for 30 mins in presence of [gamma-33P]ATP by filter binding method relative to control
# [3] = biological target: Mitogen-activated protein kinase 8 (Homo sapiens) (UniProt P45983); test: Inhibition of recombinant human His6-tagged JNK1 (1 to 384 residues) expressed in baculovirus infected Sf21 cells assessed as remaining activity at 1 uM using ATF2 as substrate incubated for 30 mins in presence of [gamma-33P]ATP by filter binding method relative to control
# [4] = biological target: Mitogen-activated protein kinase kinase kinase 1 (Homo sapiens) (UniProt Q13233); test: Inhibition of recombinant human N-terminal GST/C-terminal His6-tagged MEKK1 ((877 to 1563 residues) expressed in Escherichia coli assessed as remaining activity at 1 uM using MBP as substrate incubated for 30 mins in presence of [gamma-33P]ATP by filter binding method relative to control
# Sequence of Mitogen-activated protein kinase kinase kinase 1 (Homo sapiens) (Q13233 whole entry, the tested form may be a part): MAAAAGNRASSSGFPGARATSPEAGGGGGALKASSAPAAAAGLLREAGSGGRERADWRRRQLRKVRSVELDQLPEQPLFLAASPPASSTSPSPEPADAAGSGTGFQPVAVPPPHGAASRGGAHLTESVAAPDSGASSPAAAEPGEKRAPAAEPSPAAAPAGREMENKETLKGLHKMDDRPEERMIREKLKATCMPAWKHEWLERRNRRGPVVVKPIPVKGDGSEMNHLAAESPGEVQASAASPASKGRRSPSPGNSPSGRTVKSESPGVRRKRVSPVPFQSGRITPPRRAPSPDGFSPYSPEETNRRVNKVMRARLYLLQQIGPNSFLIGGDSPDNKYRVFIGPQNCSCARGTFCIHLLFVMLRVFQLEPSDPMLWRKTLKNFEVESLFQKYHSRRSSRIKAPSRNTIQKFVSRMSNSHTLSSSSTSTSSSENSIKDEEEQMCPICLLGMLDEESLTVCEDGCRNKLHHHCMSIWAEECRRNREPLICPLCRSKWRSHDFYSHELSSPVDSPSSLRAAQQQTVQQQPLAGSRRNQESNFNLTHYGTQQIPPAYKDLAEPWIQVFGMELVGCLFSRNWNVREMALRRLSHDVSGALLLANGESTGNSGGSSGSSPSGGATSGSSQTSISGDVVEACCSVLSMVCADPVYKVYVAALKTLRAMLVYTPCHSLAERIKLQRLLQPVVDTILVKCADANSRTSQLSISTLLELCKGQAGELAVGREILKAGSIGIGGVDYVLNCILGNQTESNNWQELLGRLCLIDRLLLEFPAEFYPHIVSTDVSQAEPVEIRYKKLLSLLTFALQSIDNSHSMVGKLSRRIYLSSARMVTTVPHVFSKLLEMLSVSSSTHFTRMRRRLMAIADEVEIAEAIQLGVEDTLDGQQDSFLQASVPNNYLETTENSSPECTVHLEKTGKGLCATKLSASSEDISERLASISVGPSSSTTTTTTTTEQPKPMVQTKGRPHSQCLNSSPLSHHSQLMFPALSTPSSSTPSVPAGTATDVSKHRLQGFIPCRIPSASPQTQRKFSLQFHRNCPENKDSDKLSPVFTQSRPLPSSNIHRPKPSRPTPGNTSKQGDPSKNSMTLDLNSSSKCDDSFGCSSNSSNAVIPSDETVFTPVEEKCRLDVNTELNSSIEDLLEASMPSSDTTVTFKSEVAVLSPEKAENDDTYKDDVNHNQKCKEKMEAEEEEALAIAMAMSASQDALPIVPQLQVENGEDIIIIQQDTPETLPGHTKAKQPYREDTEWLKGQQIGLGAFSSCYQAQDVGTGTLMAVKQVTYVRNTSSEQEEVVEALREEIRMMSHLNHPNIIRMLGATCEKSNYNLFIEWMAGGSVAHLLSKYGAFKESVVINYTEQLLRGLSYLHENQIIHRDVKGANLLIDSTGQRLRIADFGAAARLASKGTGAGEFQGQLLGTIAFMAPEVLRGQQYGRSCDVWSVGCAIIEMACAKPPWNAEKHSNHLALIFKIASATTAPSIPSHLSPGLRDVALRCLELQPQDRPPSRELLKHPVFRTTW
# [5] = biological target: Dual specificity tyrosine-phosphorylation-regulated kinase 4 (Homo sapiens) (UniProt Q9NR20); test: Inhibition of human DYRK4 at 1 uM using RBER-CHKtide as substrate in presence of 33P-ATP by ProQinase assay
# [6] = biological target: Serine/threonine-protein kinase D2 (Homo sapiens) (UniProt Q9BZL6); test: Inhibition of human PRKD2 at 1 uM using RBER-CHKtide as substrate in presence of 33P-ATP by ProQinase assay
# [7] = test system: Dual specificity mitogen-activated protein kinase kinase 6 (Homo sapiens), P52564 [S207D,T211D]; test: Inhibition of human MKK6 S207D/T211D double mutant at 1 uM using p38-alpha KA as substrate in presence of 33P-ATP by ProQinase assay
# [8] = biological target: Tyrosine-protein kinase JAK2 (Homo sapiens) (UniProt O60674); test: Inhibition of JAK2 (unknown origin) assessed as remaining activity at 1 uM relative to control
# Sequence of Tyrosine-protein kinase JAK2 (Homo sapiens) (O60674 whole entry, the tested form may be a part): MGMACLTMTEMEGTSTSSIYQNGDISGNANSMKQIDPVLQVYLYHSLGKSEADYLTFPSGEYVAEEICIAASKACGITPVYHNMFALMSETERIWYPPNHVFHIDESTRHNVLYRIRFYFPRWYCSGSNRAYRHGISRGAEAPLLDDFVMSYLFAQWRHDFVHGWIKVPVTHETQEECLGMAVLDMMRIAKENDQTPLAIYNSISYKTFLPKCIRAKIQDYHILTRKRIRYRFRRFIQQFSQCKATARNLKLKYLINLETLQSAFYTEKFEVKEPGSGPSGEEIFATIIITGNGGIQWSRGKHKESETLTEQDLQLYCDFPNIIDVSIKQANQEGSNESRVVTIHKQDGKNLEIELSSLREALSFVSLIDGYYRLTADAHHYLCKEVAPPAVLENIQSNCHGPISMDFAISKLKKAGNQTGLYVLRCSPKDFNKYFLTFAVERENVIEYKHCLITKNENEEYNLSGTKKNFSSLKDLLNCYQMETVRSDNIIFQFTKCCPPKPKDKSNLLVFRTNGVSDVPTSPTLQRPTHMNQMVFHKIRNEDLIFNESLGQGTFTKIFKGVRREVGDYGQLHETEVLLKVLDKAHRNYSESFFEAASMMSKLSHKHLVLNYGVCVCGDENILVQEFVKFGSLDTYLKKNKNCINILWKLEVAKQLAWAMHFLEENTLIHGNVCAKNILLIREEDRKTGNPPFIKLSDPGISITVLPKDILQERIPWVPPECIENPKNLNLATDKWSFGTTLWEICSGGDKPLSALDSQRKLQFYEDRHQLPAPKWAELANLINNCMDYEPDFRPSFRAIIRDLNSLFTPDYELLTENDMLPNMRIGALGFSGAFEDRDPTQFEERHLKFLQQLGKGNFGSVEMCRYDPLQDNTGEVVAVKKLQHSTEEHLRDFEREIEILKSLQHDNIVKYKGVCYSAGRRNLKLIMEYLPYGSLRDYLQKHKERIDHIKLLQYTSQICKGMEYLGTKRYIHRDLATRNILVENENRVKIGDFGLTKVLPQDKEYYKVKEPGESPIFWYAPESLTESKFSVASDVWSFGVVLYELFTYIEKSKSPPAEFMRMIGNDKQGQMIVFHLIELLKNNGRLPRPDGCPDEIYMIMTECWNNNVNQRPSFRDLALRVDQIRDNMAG
# Method in brief: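 Dundee panel of 140 protein kinases, tested at a single 1 μM concentration. Each assay was run in triplicate. Remaining activity is expressed relative to a control reaction without inhibitor, as mean ± S.D. Conditions for each kinase were those of the screening centre.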
# [9] = biological target: Fibroblast growth factor receptor 1 (Homo sapiens) (UniProt P11362); test: Inhibition of recombinant human N-terminal His6-tagged FGFR1 (400 to 820 residues) expressed in baculovirus infected Sf21 cells assessed as remaining activity at 1 uM using Poly(Glu,Tyr) as substrate incubated for 30 mins in presence of [gamma-33P]ATP by filter binding method relative to control
# [10] = biological target: Vascular endothelial growth factor receptor 1 (Homo sapiens) (UniProt P17948); test: Inhibition of human VEGFR1 at 1 uM using polyEY as substrate in presence of 33P-ATP by ProQinase assay
# [11] = biological target: Casein kinase I isoform epsilon (Homo sapiens) (UniProt P49674); test: Inhibition of human CK1epsilon at 1 uM using casein as substrate in presence of 33P-ATP by ProQinase assay
# [12] = biological target: Serine/threonine-protein kinase PLK2 (Homo sapiens) (UniProt Q9NYY3); test: Inhibition of human SNK at 1 uM using RBER-GSK3 as substrate in presence of 33P-ATP by ProQinase assay
# [13] = biological target: Phosphorylase b kinase gamma catalytic chain, skeletal muscle/heart isoform (Homo sapiens) (UniProt Q16816); test: Inhibition of recombinant human N-terminal GST-tagged PHKgamma1 (2 to 297 residues) expressed in Escherichia coli assessed as remaining activity at 1 uM using phosphorylase b peptide as substrate incubated for 30 mins in presence of [gamma-33P]ATP by filter binding method relative to control
# [14] = biological target: Cyclin-dependent kinase 5/CDK5 activator 1 (Homo sapiens) (UniProt Q00535+Q15078); test: Inhibition of human CDK5/p35NCK at 1 uM using RBER-CHKtide as substrate in presence of 33P-ATP by ProQinase assay; format: protein-complex assay
# [15] = biological target: Protein kinase C gamma type (Homo sapiens) (UniProt P05129); test: Inhibition of human PKCgamma at 1 uM using 3xChocktide-PKC as substrate in presence of 33P-ATP by ProQinase assay
# [16] = biological target: Homeodomain-interacting protein kinase 1 (Homo sapiens) (UniProt Q86Z02); test: Inhibition of human HIPK1 at 1 uM using RBER-CHKtide as substrate in presence of 33P-ATP by ProQinase assay
# Sequence of Homeodomain-interacting protein kinase 1 (Homo sapiens) (Q86Z02 whole entry, looked up): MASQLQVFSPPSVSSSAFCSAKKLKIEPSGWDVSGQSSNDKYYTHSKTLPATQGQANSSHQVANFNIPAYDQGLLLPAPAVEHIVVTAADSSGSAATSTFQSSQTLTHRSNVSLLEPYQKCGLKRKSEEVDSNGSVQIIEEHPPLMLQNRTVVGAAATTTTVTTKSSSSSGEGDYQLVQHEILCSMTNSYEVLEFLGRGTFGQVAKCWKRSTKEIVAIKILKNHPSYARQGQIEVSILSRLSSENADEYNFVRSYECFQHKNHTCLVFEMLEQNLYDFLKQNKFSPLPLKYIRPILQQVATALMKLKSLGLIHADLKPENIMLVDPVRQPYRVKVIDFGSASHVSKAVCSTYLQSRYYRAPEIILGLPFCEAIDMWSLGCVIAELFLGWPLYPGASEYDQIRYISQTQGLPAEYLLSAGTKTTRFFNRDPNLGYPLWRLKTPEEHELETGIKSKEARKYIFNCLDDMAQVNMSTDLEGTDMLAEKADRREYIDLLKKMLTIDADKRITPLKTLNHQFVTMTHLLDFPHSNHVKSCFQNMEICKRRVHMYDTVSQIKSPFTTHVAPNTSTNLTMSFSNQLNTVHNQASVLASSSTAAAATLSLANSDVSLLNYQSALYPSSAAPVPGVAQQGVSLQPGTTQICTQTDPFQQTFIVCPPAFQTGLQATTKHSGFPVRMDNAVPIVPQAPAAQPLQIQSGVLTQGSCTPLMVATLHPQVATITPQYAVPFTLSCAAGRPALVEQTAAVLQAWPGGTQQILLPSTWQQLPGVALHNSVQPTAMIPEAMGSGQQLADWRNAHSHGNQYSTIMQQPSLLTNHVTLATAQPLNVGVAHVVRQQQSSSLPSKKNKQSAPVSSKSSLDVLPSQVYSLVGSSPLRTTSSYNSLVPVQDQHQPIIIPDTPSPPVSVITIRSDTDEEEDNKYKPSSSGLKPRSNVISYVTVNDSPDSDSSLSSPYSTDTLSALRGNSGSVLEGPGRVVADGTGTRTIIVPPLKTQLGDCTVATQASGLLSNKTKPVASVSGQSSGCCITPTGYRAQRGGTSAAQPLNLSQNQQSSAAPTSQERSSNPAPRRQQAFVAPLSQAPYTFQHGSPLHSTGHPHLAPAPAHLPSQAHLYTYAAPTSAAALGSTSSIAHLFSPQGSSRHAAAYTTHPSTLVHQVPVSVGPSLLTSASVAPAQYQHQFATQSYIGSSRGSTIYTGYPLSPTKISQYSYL
# [17] = biological target: Mitogen-activated protein kinase kinase kinase 1 (Homo sapiens) (UniProt Q13233); test: Inhibition of human MAP3K1 at 1 uM using bio-4xCHKT as substrate in presence of 33P-ATP by ProQinase assay
# [18] = biological target: Serine/threonine-protein kinase mTOR (Homo sapiens) (UniProt P42345); test: Inhibition of human mTOR at 1 uM using casein as substrate in presence of 33P-ATP by ProQinase assay
# [19] = biological target: Serine/threonine-protein kinase pim-3 (Homo sapiens) (UniProt Q86V86); test: Inhibition of recombinant human N-terminal His6-tagged PIM3 (2 to 326 residues) expressed in baculovirus infected Sf21 cells assessed as remaining activity at 1 uM using RSRHSSYPAGT as substrate incubated for 30 mins in presence of [gamma-33P]ATP by filter binding method relative to control
# [20] = biological target: Tyrosine-protein kinase Srms (Homo sapiens) (UniProt Q9H3Y6); test: Inhibition of human SRMS at 1 uM using PolyEY as substrate in presence of 33P-ATP by ProQinase assay
# [21] = biological target: Rho-associated protein kinase 1 (Homo sapiens) (UniProt Q13464); test: Inhibition of human ROCK1 at 1 uM using 3xChocktide-PKC as substrate in presence of 33P-ATP by ProQinase assay
# [22] = biological target: Tyrosine-protein kinase JAK2 (Homo sapiens) (UniProt O60674); test: Inhibition of human JAK2 at 1 uM using poly(Ala,Glu,Lys,Tyr) as substrate in presence of 33P-ATP by ProQinase assay
# [23] = biological target: Tyrosine-protein kinase ZAP-70 (Homo sapiens) (UniProt P43403); test: Inhibition of recombinant human N-terminal His6-tagged ZAP70 (1 to 619 residues) expressed in baculovirus infected Sf21 cells assessed as remaining activity at 1 uM using Poly(Glu,Tyr) as substrate incubated for 30 mins in presence of [gamma-33P]ATP by filter binding method relative to control
# [24] = biological target: Serine/threonine-protein kinase 26 (Homo sapiens) (UniProt Q9P289); test: Inhibition of human MST4 at 1 uM using RB-CTF as substrate in presence of 33P-ATP by ProQinase assay
# Sequence of Serine/threonine-protein kinase 26 (Homo sapiens) (Q9P289 2-416 limits assumed): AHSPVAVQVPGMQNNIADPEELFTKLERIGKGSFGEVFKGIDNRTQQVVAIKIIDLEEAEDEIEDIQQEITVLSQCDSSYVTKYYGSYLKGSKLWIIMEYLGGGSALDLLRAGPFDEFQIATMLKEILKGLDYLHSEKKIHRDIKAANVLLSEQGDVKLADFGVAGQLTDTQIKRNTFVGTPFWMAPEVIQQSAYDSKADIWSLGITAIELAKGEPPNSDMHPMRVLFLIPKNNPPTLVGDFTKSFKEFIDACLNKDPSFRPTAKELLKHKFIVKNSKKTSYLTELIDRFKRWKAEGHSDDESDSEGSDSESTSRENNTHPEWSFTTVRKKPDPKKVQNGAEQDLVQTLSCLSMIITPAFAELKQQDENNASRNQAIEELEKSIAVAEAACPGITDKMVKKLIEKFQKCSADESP
smiles,measurement,setting,value
CC(C)(O)CNc1ncc(-c2ccnc(Nc3ccnc(Cl)c3)n2)c(CC2CC2)n1,Activity,[1],111%
same,Activity,[2],101%
same,Activity,[3],112%
same,Activity,[4],109%
same,inhibition,[5],inactive
same,inhibition,[6],inactive
same,inhibition,[7],inactive
same,Activity,[8],93%
same,Activity,[9],95%
same,inhibition,[10],inactive
same,inhibition,[11],inactive
same,inhibition,[12],inactive
same,Activity,[13],105%
same,inhibition,[14],inactive
same,inhibition,[15],inactive
same,inhibition,[16],inactive
same,inhibition,[17],inactive
same,inhibition,[18],inactive
same,Activity,[19],114%
same,inhibition,[20],inactive
same,inhibition,[21],inactive
same,inhibition,[22],inactive
same,Activity,[23],110%
same,inhibition,[24],inactive
